# Source: PubChem
# Compounds with a hit are over-represented: about 3.3% of the library has one in this group of screens.
# GAA850 FXN act: frataxin GAA850 promoter activation | HEK293 lucGAA850 FXN promoter luciferase reporter, 24 h; percent of 10 µM SAHA response | activation, % at 6 µM | hit rate 0.56% among 360,000 | AID 540364;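 active = activation above the average of all compounds screened plus 3 SD, cutoff fixed separately per campaign, cut at about 7.5% in these data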
# ABCB6 inh 2: inhibitors of human ABC transporter ABCB6 | Q9NP58 | hit rate 0.19% among 360,000 | K562-ABCB6 porphyrin accumulation, flow cytometry, 1 h; active compounds read low | AID 602162 | fluorescence ratio to DMSO, % at 10 µM;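 active = fluorescence ratio to DMSO below 75%, the collection mean minus 3 SD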;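 note: signal is porphyrin accumulated inside mitochondria; lower ratio means ABCB6 inhibition with less porphyrin fluorescence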
# AHR activator: activators of human aryl hydrocarbon receptor; P35869; AHR-responsive luciferase reporter cells, luminescence; activation, % at 5 µM; hit rate 2.5% among 320,000; AID 2796; in the data active = activation above about 47%
# STAT3 act: increases IL-6 driven STAT3 reporter signal; U3A cells, IL-6 STAT3-luciferase reporter, luminescence; 100% = signal with IL-6 EC80 alone; activation (% of control), % at 5.6 µM; hit rate 0.91% among 190,000; AID 871;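 active = activation above the screen-wide mean of compound activation plus 3 SD, cut at about 130% in these data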
#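 Test system: Human STAT1-deficient U3A cells with stable STAT3-luciferase reporter | Also added: Interleukin-6, 33 ng/mL | Timing: Compound pre-incubation 1 h before IL-6, then 6 h stimulation at 37 °C | Technique: Luciferase reporter luminescence | Read-out: Percent of IL-6-only median luminescence | Benchmarks: IL-6-only wells as 100% reference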
# AHR act cf: human AHR activation, confirmation | shares compounds with AHR activator | hit rate 87% among 2,300 | AID 2845 | human cells, AHR-responsive luciferase reporter, luminescence | activation, % at 9 µM; in the data active = activation above about 49%;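 note: HepG2 hepatoma cells carrying a DRE-driven firefly luciferase reporter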
# PXR counter: counter-screen for AHR activators: human PXR activators | shares compounds with AHR activator | hit rate 88% among 2,300 | cell-based PXR reporter, luciferase luminescence | AID 434939 | activation, % at 11.6 µM; in the data active = activation above about 11%;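 note: human hepatoma DPX-2 cells expressing full-length human PXR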
# GAA30 FXN cntr: counter-screen for GAA850 frataxin promoter activators: GAA30 promoter activation. hit rate 66% among 1,900. HEK293 lucGAA30 FXN promoter luciferase, 24 h; DMSO = 0%, 5 µM ipriflavone = 100%. AID 588350. shares compounds with GAA850 FXN act. activation, % at 6 µM;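 active = mean activation above the mean of solvent-only control wells plus 3 SD, cut at about 22% in these data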;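 note: counterscreen of GAA850 promoter hits where activity marks nonselective or luminescence artifacts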
# GAA850 confirm: GAA850 FXN promoter activation confirmation; HEK293 lucGAA850 FXN promoter luciferase reporter, 24 h; 100% = activation by SAHA; activation, % at 6 µM; shares compounds with GAA850 FXN act; hit rate 86% among 1,900; AID 588351;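 active = mean activation above a set limit taken from the primary screen, cut at about 8% in these data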
# ABCB6 inh CP1: blocks the human ABCB6 transporter | shares compounds with ABCB6 inh 2 | K562-ABCB6 porphyrin accumulation, flow cytometry, 1 h; active compounds read low | ratio response (% of DMSO), % at 10 µM | 700 tested, under 10 active;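 active = repeat-averaged ratio response below 75% of DMSO, the collection mean minus 3 SD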;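 note: median porphyrin fluorescence at 575 nm with 488 nm excitation from mitochondria; lower ratio means less porphyrin signal so ABCB6 inhibition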
# Numbers stand for hits; – = inactive; · = no result shown.
SMILES,GAA850 FXN act,ABCB6 inh 2,AHR activator,STAT3 act,GAA30 FXN cntr,GAA850 confirm,others
COc1ccccc1OCc1ccc(C(=O)N2N=C(C(F)F)CC2(O)C(F)F)o1 (stereo not drawn),–,–,–,–,·,·,ABCB6 inh CP1=–
COc1ccc2cc(-c3csc(-c4cccnc4)n3)ccc2c1,8.1,–,–,–,92.1,37.3,
CC1(C(=O)NS(=O)(=O)c2ccccc2Cl)CCN1C(=O)C1(c2ccc(Cl)cc2)CC1 (stereo not drawn),–,–,·,·,·,·,ABCB6 inh CP1=–
O=C(c1ccco1)N1CCN(C(=O)c2ccc(-c3ccccc3Cl)o2)CC1,7.6,–,–,·,88.1,30.4,
C=CCN=c1scc(C)n1/N=C/c1ccc(O)c(O)c1,10,–,–,–,63,28,
Cc1cccc(-c2nc(CN3CCCC(C(=O)NC4CCCC4)C3)c(C)o2)c1 (stereo not drawn),8.0,–,–,–,–,–,
CCC(C)(C)C1CCC2(CC1)NC(=O)N(CC(=O)NC(C)CCc1ccccc1)C2=O (stereo not drawn),–,–,·,·,·,·,
COc1ccc(-c2ccccc2)cc1NCc1ccc(OC)c(OC)c1,–,–,–,–,·,·,
Cc1ccc(O)c(-n2nc3ccccc3n2)c1,9.2,–,–,–,114,35,
COc1cccc2sc(Nc3nnc(-c4cccs4)o3)nc12,7.7,–,106,172,37,40,AHR act cf=97;PXR counter=18
Cn1c(N/N=C2\CCCc3ccccc32)nc2c1c(=O)n(Cc1ccccc1)c(=O)n2C,–,–,–,–,·,·,
Cc1cc(-c2ccc(N3CCOCC3)cc2)nc2ccccc12,8.0,–,·,–,130,50,PXR counter=52
CC(C)(C)NC(=O)CCCSc1nc2ccccc2s1,–,–,–,–,·,·,
CC(=O)/C(N=Nc1ccc2c(c1)OCO2)=C(\C)O,–,74,112,–,·,·,AHR act cf=95;PXR counter=–;ABCB6 inh CP1=–
C=CCNc1nc2c(c(=O)n(C)c(=O)n2C)n1Cc1ccc(F)cc1,11,–,–,–,–,–,
CC1(C(=O)NS(=O)(=O)c2cccs2)CCN1C(=O)C1(c2ccc(Cl)cc2)CCC1 (stereo not drawn),–,–,·,·,·,·,ABCB6 inh CP1=–
COc1ccc(C(=O)Cn2cnc3ccccc3c2=O)c(OC)c1,7.7,–,·,·,56.7,24.3,
N/C(=N/OC(=O)c1ccccc1Cl)c1ncc([N+](=O)[O-])s1,15,–,54,·,103,51,
Cc1ccc(-c2nc(Nc3ccccc3)n[nH]2)cc1,7.7,–,122,–,112,38,AHR act cf=111;PXR counter=–
COc1ccc(-c2nc(NCCCN(C)C)c3ccccc3n2)cc1,–,–,–,·,·,·,
O=S(=O)(Nc1ccc(N2CCCCC2)cc1)c1cccc2cccnc12,8.0,–,–,–,–,–,
CC(C)N=c1scc(-c2cccs2)n1/N=C/c1ccc(O)c(O)c1O,9.0,–,–,–,49,23,
CC1(C(=O)Nc2ccc3ccccc3c2)CCC(=O)N1CCOc1ccccc1 (stereo not drawn),·,–,·,·,·,·,
Cc1ncoc1C(=O)N1CCc2c([nH]c3ccccc23)C1c1ccccc1F (stereo not drawn),–,–,–,–,·,·,
CC(=O)N1CCN(c2ccc(NC(=O)c3ccc([N+](=O)[O-])o3)cc2Cl)CC1,7.7,–,–,·,41,28,
SMILES,GAA850 FXN act,ABCB6 inh 2,AHR activator,STAT3 act,GAA30 FXN cntr,GAA850 confirm,others
CCOc1ccc2nc(Cl)c(CN(C(=O)c3cnccn3)C3CCCC3)cc2c1,–,–,–,–,·,·,
N#CC1=C(N)Oc2n[nH]c(-c3ccncc3)c2C1c1ccsc1 (stereo not drawn),–,–,–,–,·,·,
CC(C)CCN1C(=O)c2ccc(C(=O)Nc3c[nH]c(=O)[nH]c3=O)cc2C1=O,–,–,–,–,·,·,
COC(CNC(=O)c1cnn2c(C)c(Cc3ccccc3)c(C)nc12)OC,–,–,–,–,·,·,ABCB6 inh CP1=–
CC(=O)c1c(C)[nH]c(C(=O)OCn2nnc3ccccc3c2=O)c1C,–,–,–,–,·,·,
CC[C@]12c3[nH]c4ccc(OC)cc4c3CCN1C(=O)C(CC(=O)NCC13CC4CC(CC(C4)C1)C3)C[C@@H]2C(=O)N1CCN(C(=O)c2ccco2)CC1 (stereo partly drawn),15,–,·,·,–,11,
Clc1ccc(C=NNc2ccccn2)c(Cl)c1,–,–,·,·,·,·,
